According to ChEMBL document CHEMBL4041524, “Synthesis and Characterization of a Novel γ-Aminobutyric Acid Type A (GABAA) Receptor Ligand That Combines Outstanding Metabolic Stability, Pharmacokinetics, and Anxiolytic Efficacy” (J Med Chem, 2016):
Calls of active or inactive are those of the source. No cut-off for these calls is given here.

How the values were obtained:
Mus musculus [1] = assay: Toxicity in Swiss mouse assessed as change in motor coordination by measuring number of falls from the rotating rod at 10 mg/kg, ip administered 30 mins prior to testing measured for 2 mins by rotarod test relative to control; assay type: organism-based; conditions: in vivo
Procedure, shortened: (§1)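 The same mice used for marble burying were placed on a rotarod at 4 r.p.m. for 2 min. No fall was scored success, one fall partial, and two falls failure.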

[2] = target: T1, GABA-A receptor; alpha-1/beta-3/gamma-2 (Homo sapiens, UniProt P14867+P18507+P28472); assay: Binding affinity to human GABAA alpha1beta3gamma2 receptor expressed in HEK293 cells assessed as GABA-induced membrane potential change preincubated for 3 mins followed by addition of GABA measured after 3 mins by FLIPR assay; assay type: cell-based
T1 sequence (P14867 whole entry): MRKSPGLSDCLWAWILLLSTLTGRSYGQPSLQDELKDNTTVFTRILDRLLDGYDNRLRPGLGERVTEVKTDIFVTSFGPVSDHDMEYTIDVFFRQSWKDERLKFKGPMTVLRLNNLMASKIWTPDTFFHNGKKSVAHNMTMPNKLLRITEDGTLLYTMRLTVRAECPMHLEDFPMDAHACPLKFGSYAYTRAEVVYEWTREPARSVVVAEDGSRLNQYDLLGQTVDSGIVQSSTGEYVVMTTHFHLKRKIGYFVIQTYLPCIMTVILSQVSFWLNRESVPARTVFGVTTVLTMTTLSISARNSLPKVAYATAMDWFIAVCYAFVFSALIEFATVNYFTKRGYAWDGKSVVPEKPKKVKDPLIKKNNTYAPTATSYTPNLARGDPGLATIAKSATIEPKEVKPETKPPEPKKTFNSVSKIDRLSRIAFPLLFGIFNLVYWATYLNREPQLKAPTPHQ
T1 sequence (P18507 whole entry): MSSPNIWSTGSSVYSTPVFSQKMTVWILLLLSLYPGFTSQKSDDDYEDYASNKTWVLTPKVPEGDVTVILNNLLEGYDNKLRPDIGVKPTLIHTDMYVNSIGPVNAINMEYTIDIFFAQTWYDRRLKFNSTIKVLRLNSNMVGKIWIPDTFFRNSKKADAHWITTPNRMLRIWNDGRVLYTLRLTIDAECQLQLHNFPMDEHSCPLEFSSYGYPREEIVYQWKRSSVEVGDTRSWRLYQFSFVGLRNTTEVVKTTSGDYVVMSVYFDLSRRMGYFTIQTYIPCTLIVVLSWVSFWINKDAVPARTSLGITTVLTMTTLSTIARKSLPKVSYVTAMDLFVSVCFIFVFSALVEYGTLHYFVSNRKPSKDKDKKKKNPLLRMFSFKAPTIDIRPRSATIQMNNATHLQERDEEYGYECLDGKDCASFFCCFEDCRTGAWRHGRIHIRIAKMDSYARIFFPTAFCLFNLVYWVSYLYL
T1 sequence (P28472 whole entry): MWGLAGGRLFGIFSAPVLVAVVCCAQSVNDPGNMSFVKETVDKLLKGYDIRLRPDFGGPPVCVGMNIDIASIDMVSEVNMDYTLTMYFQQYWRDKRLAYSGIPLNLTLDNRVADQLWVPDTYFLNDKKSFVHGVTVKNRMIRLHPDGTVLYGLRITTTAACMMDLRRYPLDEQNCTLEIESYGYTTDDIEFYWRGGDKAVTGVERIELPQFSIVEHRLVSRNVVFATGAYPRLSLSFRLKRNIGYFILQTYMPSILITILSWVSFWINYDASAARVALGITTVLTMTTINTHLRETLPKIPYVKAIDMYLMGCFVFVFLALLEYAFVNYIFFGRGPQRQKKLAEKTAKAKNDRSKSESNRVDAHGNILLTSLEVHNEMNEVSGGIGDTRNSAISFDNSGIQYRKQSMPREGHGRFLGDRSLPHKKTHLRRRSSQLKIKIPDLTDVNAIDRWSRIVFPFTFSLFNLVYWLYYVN
Procedure, shortened: (§2)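 Stably transfected HEK293T cells expressing α1β3γ2 (n = 2) or α3β3γ2 (n = 1) GABAARs. Membrane potential was read as fluorescence changes on a FLIPR Tetra, and EC50 was derived.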

Mus musculus [3] = assay: Toxicity in Swiss mouse assessed as change in motor coordination by measuring number of falls from the rotating rod at 30 mg/kg, ip administered 30 mins prior to testing measured for 2 mins by rotarod test relative to control; assay type: organism-based; conditions: in vivo; procedure, shortened: as §1
[4] = target: T2, GABA-A receptor; alpha-3/beta-3/gamma-2 (Homo sapiens, UniProt P18507+P28472+P34903); assay: Binding affinity to human GABAA alpha3beta3gamma2 receptor expressed in HEK293 cells assessed as GABA-induced membrane potential change preincubated for 3 mins followed by addition of GABA measured after 3 mins by FLIPR assay; assay type: cell-based; procedure, shortened: as §2
T2 sequence (P18507 whole entry): T1 sequence (P18507 whole entry)
T2 sequence (P28472 whole entry): T1 sequence (P28472 whole entry)
T2 sequence (P34903 whole entry): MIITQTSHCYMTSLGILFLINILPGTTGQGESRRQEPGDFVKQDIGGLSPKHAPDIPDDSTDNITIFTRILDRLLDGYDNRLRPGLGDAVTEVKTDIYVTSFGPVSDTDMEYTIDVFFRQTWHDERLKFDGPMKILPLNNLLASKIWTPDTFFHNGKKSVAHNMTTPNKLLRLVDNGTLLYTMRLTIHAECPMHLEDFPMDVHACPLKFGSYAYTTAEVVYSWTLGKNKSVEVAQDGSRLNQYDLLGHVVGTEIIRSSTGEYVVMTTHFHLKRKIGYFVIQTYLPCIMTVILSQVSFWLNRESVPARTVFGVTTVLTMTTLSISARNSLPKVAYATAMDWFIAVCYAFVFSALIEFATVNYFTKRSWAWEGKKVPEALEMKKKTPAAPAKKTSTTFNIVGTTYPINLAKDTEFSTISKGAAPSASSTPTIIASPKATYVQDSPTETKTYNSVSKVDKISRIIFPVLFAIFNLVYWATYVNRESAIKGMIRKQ

Liver [5] = assay: Metabolic stability in mouse liver microsomes assessed as compound remaining at 4 uM measured after 30 mins in presence of NADPH by LC-MS/MS analysis; assay type: ADME, microsome; conditions: 0.5 h
Procedure, shortened: (§3)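 Human, mouse or rat liver microsomes were incubated with compound at 4 μM final for 30 min at 37 °C (n = 1). Percent of parent remaining was quantified by LC-MS/MS.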

Liver [6] = assay: Metabolic stability in human liver microsomes assessed as compound remaining at 4 uM measured after 30 mins in presence of NADPH by LC-MS/MS analysis; assay type: ADME, microsome; conditions: 0.5 h; procedure, shortened: as §3
Liver [7] = assay: Metabolic stability in rat liver microsomes assessed as compound remaining at 4 uM measured after 30 mins in presence of NADPH by LC-MS/MS analysis; assay type: ADME, microsome; conditions: 0.5 h; procedure, shortened: as §3
[8] = Drug uptake in Sprague-Dawley rat brain at 10 mg/kg, po measured after 60 mins by LC-MS/MS analysis; assay type: ADME, organism-based; conditions: read-out: Drug uptake
Procedure, shortened: (§4)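 Sprague-Dawley rats (n = 3 per time point) were given 10 mg/kg p.o. Total plasma concentrations were taken at 15, 30, 60 and 120 min. Brain levels of the dosed ligand and of the carboxylic acid metabolite were taken at 60 or 120 min.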

Mus musculus [9] = assay: Anxiolytic-like activity in Swiss Webster mouse marble burying model of anxiety assessed as suppression of marble burying activity at 10 mg/kg, ip administered 30 mins prior to test relative to vehicle-control; assay type: functional, organism-based
Procedure, shortened: (§5)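 Male NIH Swiss Webster mice (n = 10) received vehicle or compound at 10 or 30 mg/kg i.p. 30 min before marble burying testing. Sedation-like behaviour was noted by observation. Analysis was ANOVA with Dunnett's test vs vehicle.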

[10] = Cytotoxicity against HEK293T cells assessed as viable cells measured after 18 hrs by CellTiter-Glo assay; assay type: cell-based, HEK-293T; conditions: human, read-out: LD50
Procedure, shortened: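 HEK293T cells were exposed to compound for 18 h (n = 4). Viable cells were quantified with CellTiter-Glo, and LD50 was derived.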

Mus musculus [11] = assay: Toxicity in Swiss Webster mouse assessed as sedation-like behavior at 30 mg/kg, ip measured after 30 mins; assay type: organism-based; conditions: in vivo, 0.5 h; procedure, shortened: as §5
Mus musculus [12] = assay: Anxiolytic-like activity in Swiss Webster mouse marble burying model of anxiety assessed as suppression of marble burying activity at 30 mg/kg, ip administered 30 mins prior to test relative to vehicle-control; assay type: functional, organism-based; procedure, shortened: as §5
[13] = Total plasma concentration in Sprague-Dawley rat at 10 mg/kg, po measured after 60 mins by LC-MS/MS analysis; assay type: ADME, organism-based; procedure, shortened: as §4

With `C#Cc1ccc2c(c1)C(c1ccccn1)=NCc1c(-c3nc(CC)no3)ncn1-2` the Activity (Mus musculus [1]) was “Toxic”, the EC50 [2] was greater than 20 µM and the Activity (Mus musculus [3]) was “Toxic”. The EC50 [4] was 3.02 µM, the Stability (Liver [5]) was 92% and the Stability (Liver [6]) was 91%. For the same compound, the Stability (Liver [7]) was 97%, the concentration at 1 h [8] was 3090 nM and the Activity (Mus musculus [9]) was “Active”. The CC50 at 18 h [10] was greater than 100 µM, the Activity (Mus musculus [11]) was “Toxic” and the Activity (Mus musculus [12]) was “Active”. For the same compound, the concentration at 1 h [13] was 1720 nM.
